Data reported in ChEMBL document CHEMBL4613292, “5,6-Dihydroxypyrimidine Scaffold to Target HIV-1 Nucleocapsid Protein” (ACS Med Chem Lett, 2020).
Calls of active or inactive are those of the source. The rule behind the calls is not given here.

Columns and labels:
[1] = (§1) Inhibition of HIV1 Nucleocapsid protein (11 to 55 residues) assessed as reduction in NC-induced cTAR DNA destabilization by measuring intrinsic fluorescence using Alexa488-5'-cTAR-3'-Dabcyl oligonucleotide as substrate at 20 degree C incubated for 15 mins by fluorescence assay; set-up: species or system Human immunodeficiency virus 1; conditions: read-out: IC50
In short: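 Fluorescence NC-inhibition assay following destabilisation of cTAR DNA, the complement of the HIV-1 transactivation response element, dual-labelled with Alexa488 dye and Dabcyl quencher. NC protein at 1 μM, so the lowest measurable IC50 is 0.5 μM.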

[2] = system: Human immunodeficiency virus 1; assay: (§2) Antiviral activity against wild-type HIV1 NL4-3 infected in human TZM-bl cells infected with supernatants from virus-infected human MT2 cells treated with compound for 48 to 72 hrs assessed as reduction in viral replication after 2 days by bright Glo-luciferase reporter gene assay based BiCycle assay; format: functional, organism-based; conditions: Human immunodeficiency virus 1, NL4-3, TZM
In short: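 Two-round cell assay over the full replication cycle: MT-2 T cells are infected with wild-type reference strain NL4-3 in the first round, and reporter TZM-bl cells are infected in the second round. Values are given as mean ± deviation.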

[3] = Cytotoxicity against human HeLa cells assessed as reduction in cell viability; format: cell-based
[4] = as §2, with “Selectivity index, ratio of CC50 for human HeLa cells assessed as reduction in cell viability to EC50 for” for “Antiviral activity against”; format: toxicity; conditions: read-out: Ratio CC50/EC50
In short: (§3)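 Selectivity index is CC50 from the respective cytotoxicity assay (HeLa or PBMC) divided by EC50 from the two-round MT-2/TZM-bl NL4-3 assay.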

[5] = Cytotoxicity against phytohemagglutinin and interleukin-2-stimulated human PBMC cells assessed as reduction in cell viability measured after 7 days by MTS assay; format: cell-based
[6] = as §2, with “Selectivity index, ratio of CC50 for human PBMC cells stimulated with phytohemagglutinin and interleukin-2 assessed as reduction in cell viability measured after 7 days by MTS assay to EC50 for” for “Antiviral activity against”; format: toxicity; conditions: read-out: Ratio CC50/EC50; in short: as §3
[7] = system: Human immunodeficiency virus 1; assay: Antiviral activity against PI-resistant HIV1 11808; format: functional, organism-based; conditions: Human immunodeficiency virus 1, 11808
[8] = system: Human immunodeficiency virus 1; assay: Antiviral activity against NRTI-resistant HIV1 7401; format: functional, organism-based; conditions: Human immunodeficiency virus 1, 7401
[9] = system: Human immunodeficiency virus 1; assay: Antiviral activity against NNRTI-resistant HIV1 12231; format: functional, organism-based; conditions: Human immunodeficiency virus 1, 12231
[10] = system: Human immunodeficiency virus 1; assay: Antiviral activity against INI-resistant HIV1 11845; format: functional, organism-based; conditions: Human immunodeficiency virus 1, 11845
[11] = system: Human immunodeficiency virus 1; assay: as §1, with “Ratio” for “Inhibition”, “of IC50 for PI-resistant HIV1 11808 Nucleocapsid protein (11 to 55 residues) using Alexa488-5'-cTAR-3'-Dabcyl oligonucleotide as substrate to IC50 for” for “of”
[12] = system: Human immunodeficiency virus 1; assay: as §1, with “Ratio” for “Inhibition”, “of IC50 for NRTI-resistant HIV1 7401 Nucleocapsid protein (11 to 55 residues) using Alexa488-5'-cTAR-3'-Dabcyl oligonucleotide as substrate to IC50 for” for “of”
[13] = system: Human immunodeficiency virus 1; assay: as §1, with “Ratio” for “Inhibition”, “of IC50 for NNRTI-resistant HIV1 12231 Nucleocapsid protein (11 to 55 residues) using Alexa488-5'-cTAR-3'-Dabcyl oligonucleotide as substrate to IC50 for” for “of”
[14] = system: Human immunodeficiency virus 1; assay: as §1, with “Ratio” for “Inhibition”, “of IC50 for INI-resistant HIV1 11845 Nucleocapsid protein (11 to 55 residues) using Alexa488-5'-cTAR-3'-Dabcyl oligonucleotide as substrate to IC50 for” for “of”
[15] = Half life in mouse plasma at 3 uM by LC-MS/MS analysis; format: ADME, cell-free
[16] = Half life in human plasma at 3 uM by LC-MS/MS analysis; format: ADME, cell-free
[17] = Half life in mouse hepatocytes at 3 uM by LC-MS/MS analysis; format: ADME, cell-based, Hepatocyte
[18] = Half life in human hepatocytes at 3 uM by LC-MS/MS analysis; format: ADME, cell-based, Hepatocyte
[19] = target: Voltage-gated inwardly rectifying potassium channel KCNH2 (Homo sapiens, UniProt Q12809); assay: Displacement of Tracer Red from human ERG measured after 4 hrs by fluorescence polarization assay
Voltage-gated inwardly rectifying potassium channel KCNH2, sequence (Q12809 whole entry): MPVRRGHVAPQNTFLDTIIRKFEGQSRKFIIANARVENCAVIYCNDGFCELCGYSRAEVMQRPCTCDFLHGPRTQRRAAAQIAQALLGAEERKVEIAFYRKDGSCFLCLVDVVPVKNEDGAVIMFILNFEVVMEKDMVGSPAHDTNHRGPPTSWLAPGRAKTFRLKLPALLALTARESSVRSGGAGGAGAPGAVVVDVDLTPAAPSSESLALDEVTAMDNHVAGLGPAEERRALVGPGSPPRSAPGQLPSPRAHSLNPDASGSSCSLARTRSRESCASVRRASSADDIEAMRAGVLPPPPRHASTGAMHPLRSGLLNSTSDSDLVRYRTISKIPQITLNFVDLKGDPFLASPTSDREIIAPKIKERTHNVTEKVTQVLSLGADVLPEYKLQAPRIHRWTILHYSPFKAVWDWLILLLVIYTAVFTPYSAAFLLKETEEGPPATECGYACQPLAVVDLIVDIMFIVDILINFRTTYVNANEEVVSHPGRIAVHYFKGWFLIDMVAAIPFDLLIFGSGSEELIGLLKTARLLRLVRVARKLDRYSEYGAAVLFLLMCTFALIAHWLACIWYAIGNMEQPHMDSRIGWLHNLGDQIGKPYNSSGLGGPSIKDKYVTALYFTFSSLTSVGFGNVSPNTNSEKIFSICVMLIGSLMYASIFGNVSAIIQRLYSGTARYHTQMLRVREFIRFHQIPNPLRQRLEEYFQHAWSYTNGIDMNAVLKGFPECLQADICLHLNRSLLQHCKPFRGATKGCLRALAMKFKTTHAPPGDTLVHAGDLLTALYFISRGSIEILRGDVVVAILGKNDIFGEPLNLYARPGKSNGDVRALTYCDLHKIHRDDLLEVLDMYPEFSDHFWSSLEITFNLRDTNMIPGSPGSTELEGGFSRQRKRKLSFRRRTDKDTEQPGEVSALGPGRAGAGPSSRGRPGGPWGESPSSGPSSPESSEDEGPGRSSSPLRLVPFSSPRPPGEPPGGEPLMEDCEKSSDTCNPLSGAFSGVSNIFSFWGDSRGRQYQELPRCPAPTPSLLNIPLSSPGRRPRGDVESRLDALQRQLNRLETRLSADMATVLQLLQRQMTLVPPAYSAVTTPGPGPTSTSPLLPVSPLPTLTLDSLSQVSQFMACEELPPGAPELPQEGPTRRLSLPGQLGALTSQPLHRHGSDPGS

Cytochrome P450 1A2 = target: T1, Cytochrome P450 1A2 (Homo sapiens, UniProt P05177); assay: Inhibition of human microsomal CYP1A2 expressed in baculovirus infected insect cells using luciferin-1A2 as substrate preincubated with enzyme-substrate mixture for 30 mins followed by further incubation with NADPH for 30 mins by CYP450 luciferase Glo assay; format: ADME
T1 sequence (P05177 whole entry): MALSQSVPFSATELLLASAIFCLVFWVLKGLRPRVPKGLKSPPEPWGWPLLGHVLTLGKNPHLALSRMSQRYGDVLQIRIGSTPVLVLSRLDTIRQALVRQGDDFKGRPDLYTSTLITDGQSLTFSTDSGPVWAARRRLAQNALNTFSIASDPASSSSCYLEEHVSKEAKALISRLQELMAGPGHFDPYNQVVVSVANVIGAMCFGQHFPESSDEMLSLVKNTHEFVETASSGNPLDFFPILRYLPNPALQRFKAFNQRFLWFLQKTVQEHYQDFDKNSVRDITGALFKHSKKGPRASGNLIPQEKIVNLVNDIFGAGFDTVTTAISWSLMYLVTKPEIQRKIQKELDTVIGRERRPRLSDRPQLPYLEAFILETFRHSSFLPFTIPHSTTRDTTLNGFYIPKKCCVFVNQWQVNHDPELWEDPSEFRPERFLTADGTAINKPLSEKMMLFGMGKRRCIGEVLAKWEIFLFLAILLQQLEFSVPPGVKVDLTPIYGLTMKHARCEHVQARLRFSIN

Cytochrome P450 2D6 = Cytochrome P450 2D6 (Homo sapiens, UniProt P10635); assay: Inhibition of human microsomal CYP2D6 expressed in baculovirus infected insect cells using luciferin-ME as substrate preincubated with enzyme/substrate mixture for 30 mins followed by further incubation with NADPH for 30 mins by CYP450 luciferase Glo assay; format: ADME
Cytochrome P450 2D6, sequence (P10635 whole entry): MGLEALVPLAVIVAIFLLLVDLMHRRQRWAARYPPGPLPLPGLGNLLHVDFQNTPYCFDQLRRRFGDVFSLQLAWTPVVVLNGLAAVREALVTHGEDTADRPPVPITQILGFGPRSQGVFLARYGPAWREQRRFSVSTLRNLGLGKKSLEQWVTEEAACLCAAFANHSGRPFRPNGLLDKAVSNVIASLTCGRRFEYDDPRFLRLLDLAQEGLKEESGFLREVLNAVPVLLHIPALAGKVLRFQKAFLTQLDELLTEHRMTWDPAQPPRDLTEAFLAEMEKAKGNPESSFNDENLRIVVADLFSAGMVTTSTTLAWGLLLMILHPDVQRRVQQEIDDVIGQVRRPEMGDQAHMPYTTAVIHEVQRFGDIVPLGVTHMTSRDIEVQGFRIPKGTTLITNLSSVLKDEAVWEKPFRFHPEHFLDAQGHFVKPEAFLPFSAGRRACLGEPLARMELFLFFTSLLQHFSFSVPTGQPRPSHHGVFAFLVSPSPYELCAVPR

Cytochrome P450 3A4 = Cytochrome P450 3A4 (Homo sapiens, UniProt P08684); assay: Inhibition of human microsomal CYP3A4 expressed in baculovirus infected insect cells using luciferin-IPA as substrate preincubated with enzyme/substrate mixture for 30 mins followed by further incubation with NADPH for 30 mins by CYP450 luciferase Glo assay; format: ADME
Cytochrome P450 3A4, sequence (P08684 whole entry): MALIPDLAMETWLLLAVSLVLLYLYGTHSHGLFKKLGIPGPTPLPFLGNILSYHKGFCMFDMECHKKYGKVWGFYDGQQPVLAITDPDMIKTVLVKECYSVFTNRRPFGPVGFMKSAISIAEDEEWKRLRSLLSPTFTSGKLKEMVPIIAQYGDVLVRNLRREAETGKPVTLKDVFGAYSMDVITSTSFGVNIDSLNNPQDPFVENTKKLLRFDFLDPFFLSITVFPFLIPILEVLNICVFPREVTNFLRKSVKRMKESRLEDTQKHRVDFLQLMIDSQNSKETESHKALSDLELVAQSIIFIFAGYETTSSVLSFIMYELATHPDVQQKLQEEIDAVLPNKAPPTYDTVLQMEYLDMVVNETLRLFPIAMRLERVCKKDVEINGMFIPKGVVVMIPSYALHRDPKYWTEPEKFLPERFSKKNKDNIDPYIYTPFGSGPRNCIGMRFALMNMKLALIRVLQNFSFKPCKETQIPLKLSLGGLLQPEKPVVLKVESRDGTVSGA

[20] = Half life in C57BL/6 mouse at 2 mg/kg, iv or 5 mg/kg, po administered as single dose measured up to 24 hrs by LC-MS/MS analysis; format: ADME, organism-based; conditions: in vivo
[21] = Volume of distribution at steady state in C57BL/6 mouse at 2 mg/kg, iv or 5 mg/kg, po administered as single dose measured up to 24 hrs by LC-MS/MS analysis; format: ADME, organism-based; conditions: in vivo, read-out: Vdss
[22] = Clearance in C57BL/6 mouse at 2 mg/kg, iv or 5 mg/kg, po administered as single dose measured up to 24 hrs by LC-MS/MS analysis; format: ADME, organism-based; conditions: in vivo
[23] = Oral bioavailability in C57BL/6 mouse at 5 mg/kg administered as single dose measured up to 24 hrs by LC-MS/MS analysis; format: ADME, organism-based; conditions: in vivo
In short: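 C57BL/6 mice were dosed 5 mg/kg orally, with a 2 mg/kg iv reference arm. Plasma was sampled at eight time points up to 24 h.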

[24] = target: Human immunodeficiency virus type 1 integrase (Human immunodeficiency virus 1) (UniProt Q7ZJM1); assay: Inhibition of wild type recombinant HIV1 His6-tagged integrase expressed in Escherichia coli BL21 using 18 nucleotide 3'-biotin labeled DNA acceptor as substrate upto 10 uM preincubated for 1 hr followed by substrate addition and further incubated for 90 mins in presence of recombinant LEDGF/p75 by HTRF assay
Human immunodeficiency virus type 1 integrase (Human immunodeficiency virus 1), sequence (Q7ZJM1 as listed by the source): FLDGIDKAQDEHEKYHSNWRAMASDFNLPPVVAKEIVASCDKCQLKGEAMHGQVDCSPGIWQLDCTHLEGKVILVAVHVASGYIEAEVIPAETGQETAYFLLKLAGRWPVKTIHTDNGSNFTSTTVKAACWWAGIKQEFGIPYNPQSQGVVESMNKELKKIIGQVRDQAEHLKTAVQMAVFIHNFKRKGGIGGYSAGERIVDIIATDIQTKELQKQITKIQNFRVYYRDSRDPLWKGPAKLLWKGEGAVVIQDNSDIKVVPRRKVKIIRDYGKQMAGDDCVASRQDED

COc1ccnc(-c2nc(O)c(O)c(C(=O)N[C@H](C)C3CCCCC3)n2)c1
IC50 [1]: 22000 nM
EC50 [2]: 40 nM
CC50 [3]: 3000 nM
selectivity ratio [4]: 75
CC50 at 168 h [5]: 2700 nM
selectivity ratio at 7 days [6]: 75
EC50 [7]: 56 nM
EC50 [8]: 31 nM
EC50 [9]: 110 nM
EC50 [10]: 90 nM
Ratio IC50 [11]: 1.4
Ratio IC50 [12]: 0.8
Ratio IC50 [13]: 2.8
Ratio IC50 [14]: 2.3
half-life at 3 µM [15]: > 24 h
half-life at 3 µM [16]: > 6 h
half-life at 3 µM [17]: 1.9 h
half-life at 3 µM [18]: > 4 h
IC50 [19]: > 30000 nM
IC50 (Cytochrome P450 1A2): > 30000 nM
IC50 (Cytochrome P450 2D6): > 30000 nM
IC50 (Cytochrome P450 3A4): > 30000 nM
half-life [20]: 1.4 h
Vd [21]: 0.8 L/kg
clearance [22]: 33.1 mL/min/kg
bioavailability [23]: 25%
inhibition [24]: inactive
